Experimental data as given in ChEMBL document CHEMBL4190362, “Synthesis, biological evaluation and quantitative structure-active relationships of 1,3-thiazolidin-4-one derivatives. A promising chemical scaffold endowed with high antifungal potency and low cytotoxicity” (Eur J Med Chem, 2017).
In brackets after ≈: the same amount, converted by molar mass.

Assays:
Staphylococcus aureus = assay: Antibacterial activity against Staphylococcus aureus assessed as inhibition of microbial growth incubated for 18 to 22 hrs by broth microdilution method; format: functional
Procedure, shortened: (§1)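 Broth microdilution in Mueller-Hinton II broth following NCCLS recommendations; compounds dissolved in DMSO.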

Staphylococcus warneri = assay: Antibacterial activity against Staphylococcus warneri assessed as inhibition of microbial growth incubated for 18 to 22 hrs by broth microdilution method; format: functional; procedure, shortened: as §1
Enterococcus faecalis = assay: Antibacterial activity against Streptococcus faecalis assessed as inhibition of microbial growth incubated for 18 to 22 hrs by broth microdilution method; format: functional; procedure, shortened: as §1
Escherichia coli = assay: Antibacterial activity against Escherichia coli assessed as inhibition of microbial growth incubated for 18 to 22 hrs by broth microdilution method; format: functional; procedure, shortened: as §1
Proteus mirabilis = assay: Antibacterial activity against Proteus mirabilis assessed as inhibition of microbial growth incubated for 18 to 22 hrs by broth microdilution method; format: functional; procedure, shortened: as §1
Enterobacter = assay: Antibacterial activity against Enterobacter spp. assessed as inhibition of microbial growth incubated for 18 to 22 hrs by broth microdilution method; format: functional; procedure, shortened: as §1
Klebsiella oxytoca = assay: Antibacterial activity against Klebsiella oxytoca assessed as inhibition of microbial growth incubated for 18 to 22 hrs by broth microdilution method; format: functional; procedure, shortened: as §1
Candida albicans = assay: Antifungal activity against Candida albicans clinical isolates assessed as inhibition of microbial growth incubated for 24 hrs by broth microdilution method; format: functional
Procedure, shortened: (§2)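 Twenty-two clinical Candida isolates (8 C. albicans, 4 C. glabrata, 3 C. tropicalis, 3 C. krusei, 2 C. parapsilosis, 2 C. sake) were identified by colony morphology and biochemistry and subcultured at 35 °C for purity. Compounds were dissolved in DMSO and tested by broth microdilution in Sabouraud dextrose broth per NCCLS/CLSI/EUCAST guidance. Values are geometric mean MIC per species (µg/mL).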

Nakaseomyces glabratus = assay: Antifungal activity against Candida glabrata clinical isolates assessed as inhibition of microbial growth incubated for 24 hrs by broth microdilution method; format: functional; procedure, shortened: as §2
Candida tropicalis = assay: Antifungal activity against Candida tropicalis clinical isolates assessed as inhibition of microbial growth incubated for 24 hrs by broth microdilution method; format: functional; procedure, shortened: as §2
Pichia kudriavzevii = assay: Antifungal activity against Candida krusei clinical isolates assessed as inhibition of microbial growth incubated for 24 hrs by broth microdilution method; format: functional; procedure, shortened: as §2
Candida parapsilosis = assay: Antifungal activity against Candida parapsilosis clinical isolates assessed as inhibition of microbial growth incubated for 24 hrs by broth microdilution method; format: functional; details: Lodderomyces parapsilosis; procedure, shortened: as §2
[Candida] sake = Antifungal activity against Candida sake clinical isolates assessed as inhibition of microbial growth incubated for 24 hrs by broth microdilution method; format: functional; details: Fermentozyma sake; procedure, shortened: as §2
[1] = Cytotoxicity against human Hep2 cells assessed as reduction in cell viability incubated for 24 hrs by trypan blue dye exclusion assay; format: cell-based; details: HEp-2 cells
Procedure, shortened: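 Hep2 (human laryngeal epidermoid carcinoma) cells were exposed to five concentrations from 0.05 to 100 µg/mL for 24 h at 37 °C, and viability was scored by Trypan Blue exclusion as survival fraction. Controls were medium alone, DMSO-treated cells and 1 mM sodium nitroprusside. CC50 is the mean ± SD of at least three independent experiments.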

[2] = Selectivity index, ratio of CC50 for human Hep2 cells to MIC for Candida albicans clinical isolates; format: toxicity; details: HEp-2 cells, read-out: Selectivity Index
Procedure, shortened: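 Calculated as Hep2 CC50 (Trypan Blue exclusion, 24 h, 37 °C) divided by MIC against C. albicans.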

[3] = system: Streptococcus alpha-hemolyticus (Streptococcus sp.); assay: Antibacterial activity against Streptococcus Streptococcus alpha hemolyticus assessed as inhibition of microbial growth incubated for 18 to 22 hrs by broth microdilution method

Row | SMILES | MIC (Staphylococcus aureus) [µg/mL] | MIC (Staphylococcus warneri) [µg/mL] | MIC (Enterococcus faecalis) [µg/mL] | MIC (Escherichia coli) [µg/mL] | MIC (Proteus mirabilis) [µg/mL] | MIC (Enterobacter) [µg/mL] | MIC (Klebsiella oxytoca) [µg/mL] | MIC (Candida albicans) [µg/mL] | MIC (Nakaseomyces glabratus) [µg/mL] | MIC (Candida tropicalis) [µg/mL] | MIC (Pichia kudriavzevii) [µg/mL] | MIC (Candida parapsilosis) [µg/mL] | MIC ([Candida] sake) [µg/mL] | CC50 at 24 h [1] [µg/mL] | selectivity ratio [2] | MIC [3] [µg/mL]
1 | CC(C)=N/N=C1\NC(=O)CS1 | ≥ 256 | ≥ 256 | ≥ 256 | ≥ 256 | ≥ 256 | ≥ 256 | ≥ 256 | 2 | 2 | 2 | 2 | 2 | 2 | 68.4 (≈ 399 µM) | 34 | ≥ 256
2 | O=C1CS/C(=N/N=C\c2cccnc2)N1 | ≥ 256 | ≥ 256 | ≥ 256 | ≥ 256 | ≥ 256 | ≥ 256 | ≥ 256 | 8 | 8 | 16 | 16 | 16 | 16 |  |  | ≥ 256
3 | C/C(=N/N=C1\NC(=O)CS1)c1cccnc1 | ≥ 256 | ≥ 256 | ≥ 256 | ≥ 256 | ≥ 256 | ≥ 256 | ≥ 256 | 256 | 256 | 256 | 256 | 256 | 256 |  |  | ≥ 256
4 | O=C1CS/C(=N/N=C\c2ccncc2)N1 | ≥ 256 | ≥ 256 | ≥ 256 | ≥ 256 | ≥ 256 | ≥ 256 | ≥ 256 | 256 | 256 | 256 | 256 | 256 | 256 |  |  | ≥ 256
5 | O=C1CS/C(=N/N=C\c2c[nH]c3ccccc23)N1 | ≥ 256 | ≥ 256 | ≥ 256 | ≥ 256 | ≥ 256 | ≥ 256 | ≥ 256 | 128 | 16 | 8 | 16 | 256 | 256 |  |  | ≥ 256
6 | O=C1CS/C(=N/N=C\c2ccc3c(c2)OCO3)N1 | ≥ 256 | ≥ 256 | ≥ 256 | ≥ 256 | ≥ 256 | ≥ 256 | ≥ 256 | 256 | 256 | 256 | 256 | 256 | 256 |  |  | ≥ 256
7 | O=C1CS/C(=N/N=C\c2cccc3ccccc23)N1 | ≥ 256 | ≥ 256 | ≥ 256 | ≥ 256 | ≥ 256 | ≥ 256 | ≥ 256 | 256 | 256 | 256 | 256 | 256 | 256 |  |  | ≥ 256
8 | C/C(=N/N=C1\NC(=O)CS1)c1ccc2ccccc2c1 | ≥ 256 | ≥ 256 | ≥ 256 | ≥ 256 | ≥ 256 | ≥ 256 | ≥ 256 | 32 | 16 | 32 | 16 | 256 | 256 |  |  | ≥ 256
9 | C/C(=N/N=C1\NC(=O)CS1)c1cc2ccccc2oc1=O | ≥ 256 | ≥ 256 | ≥ 256 | ≥ 256 | ≥ 256 | ≥ 256 | ≥ 256 | 256 | 16 | 256 | 256 | 256 | 256 |  |  | ≥ 256
10 | C/C(=N\N=C1/NC(=O)CS1)c1cc2ccccc2o1 | ≥ 256 | ≥ 256 | ≥ 256 | ≥ 256 | ≥ 256 | ≥ 256 | ≥ 256 | 2 | 8 | 2 | 2 | 2 | 2 |  |  | ≥ 256
11 | C/C(=N/N=C1/SCC(=O)N1Cc1ccccc1)c1cccnc1 | ≥ 256 | ≥ 256 | ≥ 256 | ≥ 256 | ≥ 256 | ≥ 256 | ≥ 256 | 2 | 2 | 2 | 2 | 2 | 2 | 37.4 (≈ 115 µM) | 18.5 | 
12 | C/C(=N/N=C1\NC(=O)CS1)c1ccc2ccc3ccccc3c2c1 | ≥ 256 | ≥ 256 | ≥ 256 | ≥ 256 | ≥ 256 | ≥ 256 | ≥ 256 | 4 | 4 | 4 | 8 | 16 | 16 |  |  | ≥ 256
13 | C/C(=N/N=C1\NC(=O)CS1)c1cccc2ccccc12 | ≥ 256 | ≥ 256 | ≥ 256 | ≥ 256 | ≥ 256 | ≥ 256 | ≥ 256 | 2 | 2 | 16 | 16 | 2 | 2 |  |  | ≥ 256
14 | O=C1CS/C(=N/N=C\c2ccccn2)N1 | ≥ 256 | ≥ 256 | ≥ 256 | ≥ 256 | ≥ 256 | ≥ 256 | ≥ 256 | 2 | 8 | 2 | 4 | 2 | 2 |  |  | ≥ 256
15 | CC(=O)c1ccc(/C(C)=N\N=C2/NC(=O)CS2)cc1 | ≥ 256 | ≥ 256 | ≥ 256 | ≥ 256 | ≥ 256 | ≥ 256 | ≥ 256 | 2 | 2 | 2 | 8 | 2 | 8 |  |  | ≥ 256
16 | C/C(=N/N=C1\NC(=O)CS1)c1ccncc1 | ≥ 256 | ≥ 256 | ≥ 256 | ≥ 256 | ≥ 256 | ≥ 256 | ≥ 256 | 16 | 16 | 8 | 16 | 256 | 256 |  |  | ≥ 256
17 | C/C(=N/N=C1\NC(=O)CS1)c1ccc2c(c1)OCCO2 | ≥ 256 | ≥ 256 | ≥ 256 | ≥ 256 | ≥ 256 | ≥ 256 | ≥ 256 | 4 | 4 | 4 | 8 | 16 | 8 |  |  | ≥ 256
18 | C/C(=N/N=C1\NC(=O)CS1)c1ccc([N+](=O)[O-])cc1 | ≥ 256 | ≥ 256 | ≥ 256 | ≥ 256 | ≥ 256 | ≥ 256 | ≥ 256 | 4 | 8 | 8 | 4 | 16 | 16 |  |  | ≥ 256
19 | O=C1CS/C(=N/N=C2CCCCC2)N1Cc1ccccc1 | ≥ 256 | ≥ 256 | ≥ 256 | ≥ 256 | ≥ 256 | ≥ 256 | ≥ 256 | 2 | 2 | 2 | 2 | 2 | 2 | 22.8 (≈ 75.6 µM) | 11 | 
20 | C/C(=N/N=C1\NC(=O)CS1)c1c[nH]c2ccccc12 | ≥ 256 | ≥ 256 | ≥ 256 | ≥ 256 | ≥ 256 | ≥ 256 | ≥ 256 | 4 | 8 | 8 | 2 | 4 | 16 |  |  | ≥ 256
21 | Clc1ccccc1C(c1ccccc1)(c1ccccc1)n1ccnc1 [CLOTRIMAZOLE] |  |  |  |  |  |  |  | 2 | 2 | 2 | 2 | 2 | 2 | 38.8 (≈ 113 µM) | 19 | 
